pIC50, pKi: −log10 of the molar value. Some results are limits rather than exact numbers.

The first assay relates to Saccharomyces cerevisiae. Briefly: Potency index, ratio of acarbose IC50 to compound IC50 for baker's yeast alpha-glucosidase.
Regarding `c1ccc(Oc2ccc(Nc3nc4ccccc4o3)cc2)cc1`, the Ratio IC50 is 25.

Target in a further assay: not listed separately
Briefly: Non-competitive inhibition of baker's yeast alpha-glucosidase using p-nitrophenyl-alpha D-glucopyranoside as substrate preincubated for 15 mins followed by substrate addition measured after 30 mins by Lineweaver-Burk plot analysis. Details: species or system Saccharomyces cerevisiae. The procedure, abridged:
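Kinetics: inhibitor at 0, 10, 20, 30, 40 and 50 μM against p-nitrophenyl α-D-glucopyranoside at 0.25, 0.5, 1 and 2 mM. Inhibition type assigned from Lineweaver-Burk plots (changes in Vmax and Km); Ki estimated from replot of slope versus inhibitor concentration.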
With `c1ccc(Oc2ccc(Nc3nc4ccccc4o3)cc2)cc1`, the pKi was 4.50.

Target in the next assay: not listed separately
The experiment in a line: Inhibition of baker's yeast alpha-glucosidase using p-nitrophenyl-alpha D-glucopyranoside as substrate preincubated for 15 mins followed by substrate addition measured after 30 mins by spectrophotometric analysis. More on the design: species or system Saccharomyces cerevisiae. An outline of the steps: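 Enzyme 0.1 U/mL preincubated with test compounds at various concentrations (DMSO, final 5% v/v) in 0.1 M phosphate buffer pH 6.8, 37 C, 15 min; 1.25 mM p-nitrophenyl α-D-glucopyranoside then added, 30 min at 37 C; absorbance read at 405 nm. DMSO-only control; triplicates. % inhibition = (1-∆Asample/∆Acontrol)*100; IC50 = concentration giving 50% inhibition.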
`Cc1ccccc1Nc1nc2ccccc2o1` had a pIC50 of less than 3.70.

In the case of `COc1ccc(Nc2nc3ccccc3o2)cc1`, the pIC50 is less than 3.70. `CCOc1ccc(Nc2nc3ccccc3o2)cc1` gave a pIC50 of less than 3.70.

In the case of `Cc1ccc(Nc2nc3ccccc3o2)c(C)c1`, the negative-log IC50 (pIC50) was less than 3.70.

As for `FC(F)(F)c1cccc(Nc2nc3ccccc3o2)c1`, the negative-log IC50 (pIC50) is 3.92.

Consider `Cc1ccc(Nc2nc3ccccc3o2)cc1`, for which the pIC50 was less than 3.70. The same measure, in the same setting: under `Clc1ccc(Nc2nc3ccccc3o2)c(Cl)c1` stands 4.35. Consider `Clc1ccc(Nc2nc3ccccc3o2)cc1`, for which the pIC50 is 4.09. Compound `CCOc1ccccc1Nc1nc2ccccc2o1` showed a pIC50 of 4.19.

For the compound `c1ccc(Nc2nc3ccccc3o2)cc1`, the pIC50 was less than 3.70.

As for `c1ccc(Oc2ccc(Nc3nc4ccccc4o3)cc2)cc1`, the pIC50 is 4.49.

The compound `Fc1ccc(Nc2nc3ccccc3o2)cc1` had a pIC50 of 4.17. On the same count and under the same terms, under `Cc1cccc(Nc2nc3ccccc3o2)c1` stands less than 3.70.

In general, pKi refers to the negative decadic logarithm of the Ki, by convention in mol/L. The low end stands for a large Ki, the high end for a small Ki. The term pIC50 denotes the IC50 on a negative log10 scale, so that one unit is a factor of ten. Lower therefore signals a large IC50.

The values are drawn from ChEMBL document CHEMBL4428106, “Synthesis, biological evaluation and molecular docking study of N-arylbenzo[d]oxazol-2-amines as potential α-glucosidase inhibitors” (Bioorg Med Chem, 2016).
